How the values were obtained:
Ovis aries [1] = test: Percent reduction in Trichuris eggs per gram, after treatment with 100 mg/kg dose of compound perorally in sheep; type: functional, Egg; settings: route oral
Method in brief: (§1)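 Naturally parasitized lambs, dosed orally either with a suspension by stomach tube or with finely ground compound in gelatin capsules by balling gun. Activity was scored by the clinical test method, meaning a significant fall in helminth egg counts after treatment.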

Canis familiaris [2] = species on record: Canis familiaris; test: Percent reduction in Ancylostoma eggs per gram, after oral treatment of 25 mg/dog dose of compound in a single treatment; type: functional, Canis lupus familiaris, Egg
Method in brief: (§2)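 Dogs naturally infected with Toxascaris leonina were experimentally infected with mixed Ancylostoma caninum and Uncinaria stenocephala larvae. Finely ground compound was given orally in gelatin capsules. Fecal egg counts were taken three times before and three times after treatment, and activity was taken as the fall in egg counts.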

Canis familiaris [3] = species on record: Canis familiaris; test: Percent reduction in Uncinaria eggs per gram, after oral treatment of 10 mg/dog dose of compound in a double treatment; type: functional, Canis lupus familiaris, Egg
Ovis aries [4] = test: Percent reduction in Haemonchus eggs per gram, after treatment with 100 mg/kg dose of compound perorally in sheep; type: functional, Egg; settings: route oral
Method in brief: (§3)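 Naturally parasitized lambs received compound orally, either as the aqueous suspension by stomach tube or as finely ground powder in gelatin capsules by balling gun. Activity was judged by the clinical test method, as a significant decrease in posttreatment helminth egg counts.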

Ovis aries [5] = test: Percent reduction in Trichostrongylus eggs per gram, after treatment with 100 mg/kg dose of compound perorally in sheep; type: functional, Egg; settings: route oral; method in brief: as §1
Ovis aries [6] = test: Percent reduction in Trichostrongylus eggs per gram, after treatment with 150 mg/kg dose of compound intraperitoneally in sheep; settings: route intraperitoneal
Ovis aries [7] = test: Percent reduction in Ostertagia eggs per gram, after treatment with 100 mg/kg dose of compound perorally in sheep; type: functional, Egg; settings: route oral
Method in brief: (§4)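 Naturally parasitized lambs were dosed orally at the stated mg/kg. Dosing was either as a suspension of finely ground compound by stomach tube, or as ground compound weighed into gelatin capsules and given by balling gun. Activity was scored by the clinical test method: the decrease in posttreatment helminth eggs per gram.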

Ovis aries [8] = test: Percent reduction in Ostertagia eggs per gram, after treatment with 200 mg/kg dose of compound perorally in sheep; type: functional, Egg; settings: route oral; method in brief: as §1
Mus musculus [9] = species on record: Mus musculus; test: Percent clearance of Syphacaia obvelata from mouse after oral treatment of 1.5 mg/mouse/day; type: functional
Method in brief: (§5)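 Mice naturally carrying Syphacia obvelata were experimentally infected with Nematospiroides dubius and Hymenolepis nana, then grouped after a 2-week prepatency. Finely ground compound was suspended in aqueous 0.10% carboxymethylcellulose, 0.04% polysorbate 80 and 0.0042% polyparaben, and 0.1 mL was given orally by cannula once daily for 4 days to five mice. Necropsy followed 2 days later, scoring presence or absence of each parasite. Control clearance was subtracted from the treated clearance.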

Canis familiaris [10] = species on record: Canis familiaris; test: Percent reduction in Uncinaria eggs per gram, after oral treatment of 25 mg/dog dose of compound in a single treatment; type: functional, Canis lupus familiaris, Egg
Canis familiaris [11] = species on record: Canis familiaris; test: Percent reduction in Ancylostoma eggs per gram, after oral treatment of 10 mg/dog dose of compound in a double treatment; type: functional, Canis lupus familiaris, Egg; method in brief: as §2
Canis familiaris [12] = species on record: Canis familiaris; test: Percent reduction in Uncinaria eggs per gram, after oral treatment of 20 mg/dog dose of compound in a triple treatment; type: functional, Canis lupus familiaris, Egg
Canis familiaris [13] = species on record: Canis familiaris; test: Percent reduction in Ancylostoma eggs per gram, after oral treatment of 20 mg/dog dose of compound in a triple treatment; type: functional, Canis lupus familiaris, Egg; method in brief: as §2
Canis familiaris [14] = species on record: Canis familiaris; test: Percent reduction in Uncinaria eggs per gram, after oral treatment of 20 mg/dog dose of compound in a single treatment; type: functional, Canis lupus familiaris, Egg
Mus musculus [15] = species on record: Mus musculus; test: Percent clearance of Hymenolepis nana from mouse after oral treatment of 1.5 mg/mouse/day; type: functional; method in brief: as §5
Canis familiaris [16] = species on record: Canis familiaris; test: Percent reduction in Ancylostoma eggs per gram, after oral treatment of 20 mg/dog dose of compound in a single treatment; type: functional, Canis lupus familiaris, Egg; method in brief: as §2
Ovis aries [17] = test: Percent reduction in Strongyloides eggs per gram, after treatment with 200 mg/kg dose of compound perorally
Ovis aries [18] = test: Percent reduction in Haemonchus eggs per gram, after treatment with 200 mg/kg dose of compound perorally in sheep; type: functional, Egg; settings: dose 200 mg/kg; route oral; method in brief: as §4
Ovis aries [19] = test: Percent reduction in Strongyloides eggs per gram, after treatment with 100 mg/kg dose of compound perorally in sheep; type: functional, Egg; settings: route oral; method in brief: as §1
Ovis aries [20] = test: Percent reduction in Trichostrongylus eggs per gram, after treatment with 200 mg/kg dose of compound perorally in sheep; type: functional, Egg; settings: route oral; method in brief: as §1
Ovis aries [21] = test: Percent reduction in Oesophagostomum eggs per gram, after treatment with 100 mg/kg dose of compound perorally in sheep; type: functional, Egg; settings: route oral; method in brief: as §4
Ovis aries [22] = test: Percent reduction in Oesophagostomum eggs per gram, after treatment with 200 mg/kg dose of compound perorally in sheep; type: functional, Egg; settings: dose 200 mg/kg; route oral; method in brief: as §4
Canis familiaris [23] = species on record: Canis familiaris; test: Percent reduction in Toxascaris eggs per gram, after oral treatment of 100 mg/dog dose of compound in a single treatment; type: functional, Canis lupus familiaris, Egg
Method in brief: (§6)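 Dogs naturally infected with Toxascaris leonina were experimentally infected with mixed Ancylostoma caninum and Uncinaria stenocephala larvae. Finely ground compound was given orally in gelatin capsules. Three egg count determinations were made before and three after treatment in each experiment.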

Canis familiaris [24] = species on record: Canis familiaris; test: Percent reduction in Uncinaria eggs per gram, after oral treatment of 100 mg/dog dose of compound in a single treatment; type: functional, Canis lupus familiaris, Egg; method in brief: as §6
Canis familiaris [25] = species on record: Canis familiaris; test: Percent reduction in Toxascaris eggs per gram, after oral treatment of 200 mg/dog dose of compound in a single treatment; type: functional, Canis lupus familiaris, Egg; method in brief: as §6
Mus musculus [26] = species on record: Mus musculus; test: Percent clearance of Nematospiroides dubius from mouse after oral treatment of 1.87 mg/mouse/day; type: functional; method in brief: as §5
Canis familiaris [27] = species on record: Canis familiaris; test: Percent reduction in Uncinaria eggs per gram, after oral treatment of 200 mg/dog dose of compound in a single treatment; type: functional, Canis lupus familiaris, Egg; method in brief: as §6
Mus musculus [28] = species on record: Mus musculus; test: Percent clearance of Syphacaia obvelata from mouse after oral treatment of 1.87 mg/mouse/day; type: functional; method in brief: as §5
Ovis aries [29] = test: Percent reduction in Cooperia eggs per gram, after treatment with 100 mg/kg dose of compound perorally in sheep; type: functional, Egg; settings: route oral; method in brief: as §3
Ovis aries [30] = test: Percent reduction in Haemonchus eggs per gram, after treatment of 100 mg/kg dose of compound perorally in sheep; type: functional, Egg; settings: route oral; method in brief: as §3

`CCCCOc1ccc(/C(Cl)=N/Nc2ccccc2)cc1` gave a Reduction (Ovis aries [1]) of 100%, a Reduction (Canis familiaris [2]) of 100% and a Reduction (Canis familiaris [3]) of 75%. For the same compound, the Reduction (Ovis aries [4]) was 100%, the Reduction (Ovis aries [5]) was 100% and the Reduction (Ovis aries [6]) was 0%. For the same compound, the Reduction (Ovis aries [7]) was 100%, the Reduction (Ovis aries [8]) was 100% and the Parasite_Clearance (Mus musculus [9]) was 100%. It also gave a Reduction (Canis familiaris [10]) of 67%, a Reduction (Canis familiaris [11]) of 92% and a Reduction (Canis familiaris [12]) of 100%. The Reduction (Canis familiaris [13]) was 0%, the Reduction (Canis familiaris [14]) was 86% and the Parasite_Clearance (Mus musculus [15]) was 100%. For the same compound, the Reduction (Canis familiaris [16]) was 86%, the Reduction (Ovis aries [17]) was 100% and the Reduction (Ovis aries [18]) was 100%. The Reduction (Ovis aries [19]) was 32%, the Reduction (Ovis aries [20]) was 100% and the Reduction (Ovis aries [21]) was 100%. It also gave a Reduction (Ovis aries [22]) of 100%.
`Cl/C(=N\Nc1ccccc1)c1ccc(I)cc1` was tested, and the Reduction (Canis familiaris [23]) was 0%, the Reduction (Canis familiaris [24]) was 41% and the Reduction (Canis familiaris [25]) was 100%. The Parasite_Clearance (Mus musculus [26]) was 80%, the Reduction (Canis familiaris [27]) was 63% and the Parasite_Clearance (Mus musculus [28]) was 100%.
In the case of `Cl/C(=N\Nc1ccc(Cl)c(Cl)c1Cl)c1ccccc1`, the Reduction (Ovis aries [1]) was 0%, the Reduction (Ovis aries [5]) was 0% and the Reduction (Ovis aries [7]) was 0%. The Reduction (Ovis aries [29]) was 89%, the Reduction (Ovis aries [30]) was 0% and the Reduction (Ovis aries [19]) was 95%. The Reduction (Ovis aries [21]) was 0%.
